Converted amounts (≈) assume the structure as drawn. The source made the active and inactive calls. The calls are words filed in the database; no cut-off is given here.
Tests used:
Acetyl-CoA carboxylase 1 [1] = biological target: T1, Acetyl-CoA carboxylase 1 (Homo sapiens, UniProt Q13085); experiment: Inhibition of recombinant human N-terminal His6-tagged ACC1 expressed in baculovirus infected Sf9 insect cells using acetyl-CoA as substrate preincubated for 60 mins followed by substrate addition and measured after 30 mins Rapidfire-Mass spectrometry
Procedure, shortened: (§1)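 Human ACC1 or ACC2 from baculovirus-infected SF-9 cells (27 °C, 3 days), purified and dialyzed. Compound in DMSO diluted in 50 mM HEPES pH 7.5, 10 mM MgCl₂, 10 mM tripotassium citrate, 2 mM DTT, 0.001% fatty acid-free BSA. Enzyme and compound preincubated 60 min at room temperature. Substrate added: 50 mM KHCO₃, ATP, acetyl-CoA. Reaction ran 30 min at room temperature.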

[2] = Solubility of compound in pH 6.8 buffer; format: physicochemical
Procedure, shortened: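 Solubility measured at pH 6.8.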

[3] = Inhibition of fatty acid synthesis in human HCT-116 cells assessed as reduction in [14C] acetic acid uptake preincubated for 60 mins followed by [14C]acetic acid addition and measured after 2 hrs by topcount scintillation counting method; format: functional, cell-based
Procedure, shortened: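 HCT-116 cells, 50,000/well, cultured overnight in RPMI with 10% FBS and penicillin/streptomycin at 37 °C, 5% CO₂. Compound added in RPMI with 0.1% fatty acid-free BSA for 60 min. Then 0.1 μCi/well [¹⁴C]acetic acid for 2 h at 37 °C. Cells washed with PBS and radioactivity counted. DMSO wells set as 0%; 100 nM reference inhibitor as 100%. IC50 is the mean of duplicates with 95% CI.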

Acetyl-CoA carboxylase 2 [4] = biological target: T2, Acetyl-CoA carboxylase 2 (Homo sapiens, UniProt O00763); experiment: Inhibition of recombinant human N-terminal His6-tagged ACC2 expressed in baculovirus infected Sf9 insect cells using acetyl-CoA as substrate preincubated for 60 mins followed by substrate addition and measured after 30 mins Rapidfire-Mass spectrometry; procedure, shortened: as §1
Target sequence in this assay (O00763 whole entry): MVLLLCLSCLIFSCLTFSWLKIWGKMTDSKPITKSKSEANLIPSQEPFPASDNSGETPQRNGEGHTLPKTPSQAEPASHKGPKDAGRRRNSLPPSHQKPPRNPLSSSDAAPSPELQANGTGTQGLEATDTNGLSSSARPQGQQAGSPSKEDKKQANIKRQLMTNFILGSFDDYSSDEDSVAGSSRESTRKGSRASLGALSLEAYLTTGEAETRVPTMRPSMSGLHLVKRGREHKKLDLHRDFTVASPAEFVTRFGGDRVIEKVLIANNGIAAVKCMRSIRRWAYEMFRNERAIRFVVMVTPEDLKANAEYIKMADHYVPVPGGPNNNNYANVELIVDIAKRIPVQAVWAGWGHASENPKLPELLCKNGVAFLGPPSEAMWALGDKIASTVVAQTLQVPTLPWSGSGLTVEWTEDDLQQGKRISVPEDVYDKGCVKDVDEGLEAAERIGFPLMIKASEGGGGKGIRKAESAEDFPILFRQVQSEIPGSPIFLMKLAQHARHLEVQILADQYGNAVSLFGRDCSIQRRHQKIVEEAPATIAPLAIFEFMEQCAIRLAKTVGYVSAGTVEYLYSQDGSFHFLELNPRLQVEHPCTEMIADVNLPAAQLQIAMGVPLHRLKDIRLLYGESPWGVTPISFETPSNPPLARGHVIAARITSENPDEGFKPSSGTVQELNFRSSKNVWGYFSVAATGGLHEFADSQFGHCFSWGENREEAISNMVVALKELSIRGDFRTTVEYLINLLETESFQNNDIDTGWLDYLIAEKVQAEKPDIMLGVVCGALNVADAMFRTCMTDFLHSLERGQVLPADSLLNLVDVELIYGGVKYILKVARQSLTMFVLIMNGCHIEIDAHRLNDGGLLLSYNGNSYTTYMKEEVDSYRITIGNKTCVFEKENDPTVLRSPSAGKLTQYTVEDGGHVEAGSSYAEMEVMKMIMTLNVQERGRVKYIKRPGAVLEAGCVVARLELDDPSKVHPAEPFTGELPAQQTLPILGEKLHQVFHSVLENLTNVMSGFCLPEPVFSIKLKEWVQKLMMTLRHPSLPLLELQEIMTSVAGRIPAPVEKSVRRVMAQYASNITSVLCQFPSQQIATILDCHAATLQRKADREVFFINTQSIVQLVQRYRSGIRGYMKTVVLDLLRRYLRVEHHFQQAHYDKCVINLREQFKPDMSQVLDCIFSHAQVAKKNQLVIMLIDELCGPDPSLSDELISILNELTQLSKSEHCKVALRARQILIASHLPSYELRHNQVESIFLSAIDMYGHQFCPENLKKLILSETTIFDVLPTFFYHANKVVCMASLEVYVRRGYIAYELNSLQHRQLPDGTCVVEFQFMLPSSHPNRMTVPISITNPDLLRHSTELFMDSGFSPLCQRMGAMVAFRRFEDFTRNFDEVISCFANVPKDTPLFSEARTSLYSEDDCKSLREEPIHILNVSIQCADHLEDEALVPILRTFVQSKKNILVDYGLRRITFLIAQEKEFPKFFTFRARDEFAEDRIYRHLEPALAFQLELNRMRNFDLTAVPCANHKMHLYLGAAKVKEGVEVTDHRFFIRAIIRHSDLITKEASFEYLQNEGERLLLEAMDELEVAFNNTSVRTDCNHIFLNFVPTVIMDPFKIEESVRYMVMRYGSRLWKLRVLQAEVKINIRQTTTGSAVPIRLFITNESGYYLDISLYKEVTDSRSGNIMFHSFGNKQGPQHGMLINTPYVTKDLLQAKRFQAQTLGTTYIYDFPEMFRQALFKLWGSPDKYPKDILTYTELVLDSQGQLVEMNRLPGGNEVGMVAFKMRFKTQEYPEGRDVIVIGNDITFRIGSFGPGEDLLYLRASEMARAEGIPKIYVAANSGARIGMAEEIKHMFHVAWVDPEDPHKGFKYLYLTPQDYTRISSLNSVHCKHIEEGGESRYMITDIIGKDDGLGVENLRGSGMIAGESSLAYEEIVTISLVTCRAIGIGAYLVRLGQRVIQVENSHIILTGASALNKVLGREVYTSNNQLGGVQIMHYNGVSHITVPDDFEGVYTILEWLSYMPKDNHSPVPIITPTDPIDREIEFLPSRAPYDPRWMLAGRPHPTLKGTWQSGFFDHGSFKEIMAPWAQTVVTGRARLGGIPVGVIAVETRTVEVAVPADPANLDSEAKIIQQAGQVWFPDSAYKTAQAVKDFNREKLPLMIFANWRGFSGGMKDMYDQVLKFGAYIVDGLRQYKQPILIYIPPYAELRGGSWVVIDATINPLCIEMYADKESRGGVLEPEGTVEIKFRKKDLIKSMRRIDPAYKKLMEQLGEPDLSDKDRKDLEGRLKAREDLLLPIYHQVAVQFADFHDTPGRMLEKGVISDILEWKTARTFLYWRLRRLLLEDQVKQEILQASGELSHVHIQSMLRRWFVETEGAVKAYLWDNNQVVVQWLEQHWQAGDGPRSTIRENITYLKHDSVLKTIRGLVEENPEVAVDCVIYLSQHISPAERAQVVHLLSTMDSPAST

Acetyl-CoA carboxylase 2 [5] = biological target: T2, Acetyl-CoA carboxylase 2; experiment: Inhibition of recombinant human N-terminal His6-tagged ACC2 expressed in baculovirus infected Sf9 insect cells at 10 uM using acetyl-CoA as substrate preincubated for 60 mins followed by substrate addition and measured after 30 mins Rapidfire-Mass spectrometry relative to control; conditions: time 90.0 min
Target sequence in this assay (O00763 whole entry, looked up): as the sequence (O00763 whole entry) above

Acetyl-CoA carboxylase 1 [6] = biological target: T1, Acetyl-CoA carboxylase 1; experiment: Inhibition of recombinant human N-terminal His6-tagged ACC1 expressed in baculovirus infected Sf9 insect cells at 10 uM using acetyl-CoA as substrate preincubated for 60 mins followed by substrate addition and measured after 30 mins Rapidfire-Mass spectrometry relative to control; conditions: time 90.0 min
[7] = Oral bioavailability in ICR mouse at 1 mg/kg; format: ADME, organism-based; conditions: in vivo
Procedure, shortened: (§2)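 Male ICR mice, n = 3. Doses: 0.1 mg/kg i.v. and 1 mg/kg p.o. AUC covers 0–8 h.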

[8] = Solubility of compound in pH 1.2 buffer; format: physicochemical
[9] = Permeability of compound at pH 7.4 by PAMPA; format: ADME; conditions: read-out: permeability
[10] = Lipophilicity, log D of compound; format: physicochemical; conditions: octanol/water
[11] = Metabolic stability in human liver microsomes; format: ADME, Microsome; conditions: read-out: Stabilty
Cytochrome P450 2C9 = Cytochrome P450 2C9 (Homo sapiens, UniProt P11712); experiment: Inhibition of CYP2C9 (unknown origin) relative to control; format: ADME
Cytochrome P450 2C8 = biological target: T3, Cytochrome P450 2C8 (Homo sapiens, UniProt P10632); experiment: Inhibition of CYP2C8 (unknown origin) relative to control; format: ADME
T3 sequence (P10632 whole entry): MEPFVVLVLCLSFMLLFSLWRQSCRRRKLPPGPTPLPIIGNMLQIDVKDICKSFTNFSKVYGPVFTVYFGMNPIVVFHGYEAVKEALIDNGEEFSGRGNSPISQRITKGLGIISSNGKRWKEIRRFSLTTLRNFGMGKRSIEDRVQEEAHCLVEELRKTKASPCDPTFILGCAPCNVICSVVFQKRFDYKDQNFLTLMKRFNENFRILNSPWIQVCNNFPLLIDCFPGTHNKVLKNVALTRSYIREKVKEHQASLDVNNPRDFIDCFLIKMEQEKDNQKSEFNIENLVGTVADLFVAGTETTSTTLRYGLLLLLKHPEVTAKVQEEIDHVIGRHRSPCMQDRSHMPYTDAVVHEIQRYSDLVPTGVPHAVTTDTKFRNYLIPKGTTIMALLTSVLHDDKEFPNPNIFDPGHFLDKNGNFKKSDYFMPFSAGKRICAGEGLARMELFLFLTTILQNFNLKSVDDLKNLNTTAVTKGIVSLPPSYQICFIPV

[12] = AUC (0 to 8 hrs) in ICR mouse at 0.1 mg/kg, iv or 1 mg/kg, po; format: ADME, organism-based; design: dose 1 mg/kg; conditions: in vivo; procedure, shortened: as §2
[13] = Permeability of compound at pH 5 by PAMPA; format: ADME; conditions: read-out: permeability
[14] = Metabolic stability in mouse liver microsomes; format: ADME, Microsome; conditions: read-out: Stabilty
Mus musculus = experiment: Inhibition of fatty acid synthesis in human HCT-116 cells xenografted BALB/cA Jc1 nu/nu mouse assessed as reduction in malonyl-CoA concentration in tumor at 100 mg/kg, po administered as single dose measured after 2 to 16 hrs by RPLC-MS/MS analysis; format: functional, organism-based; conditions: time 2-16 hrs
Procedure, shortened: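 Female BALB/cA Jcl-nu/nu mice, 6 weeks old, carrying s.c. hind-flank HCT-116 xenografts (cells in HBSS with Matrigel). Mice randomized by tumor volume. Single oral dose of 100 mg/kg in 0.5% methyl cellulose, or vehicle. Tumors collected 2 and 16 h after dosing, snap-frozen and pulverized under liquid N₂. Malonyl-CoA measured by RPLC-MS/MS against a calibration curve with [¹³C₃]-malonyl-CoA as internal standard.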

Homo sapiens = organism: Homo sapiens; experiment: Selectivity ratio of IC50 for inhibition of recombinant human N-terminal His6-tagged ACC2 expressed in baculovirus infected Sf9 insect cells to IC50 for inhibition of recombinant human N-terminal His6-tagged ACC1 expressed in baculovirus infected Sf9 insect cells

SMILES | IC50 (Acetyl-CoA carboxylase 1 [1]) [nM] | solubility [2] [µg/mL] | IC50 [3] [nM] | IC50 (Acetyl-CoA carboxylase 2 [4]) [nM] | also measured
CC(=O)NC(C)c1ccc(OCc2c(F)cc(Oc3cccc(OCC4CC4)c3)cc2F)nn1 (centres undefined) | 31 | 2.3 (≈ 4.9 µM) | 110 | > 10000 | 
CC(=O)NC(C)c1ccc(Oc2ccc(Oc3cccc(OCC4CC4)c3)cc2)cc1 (centres undefined) | 39 |  |  | 20 | 
CC(=O)NC(C)c1ccc(OCc2c(F)cc(Oc3cccc(OCC4CC4)c3)cc2F)cn1 (centres undefined) | 38 | 1.5 (≈ 3.2 µM) | 70 | > 10000 | 
COCCc1ccc(Oc2ccc(-c3ccc(C(C)NC(C)=O)cc3)cc2)cc1 (centres undefined) |  |  |  | > 30000 | inhibition (Acetyl-CoA carboxylase 2 [5]): 6%; inhibition (Acetyl-CoA carboxylase 1 [6]): 49%
CCCc1ccc(Oc2ccc(-c3ccc(C(C)NC(C)=O)cc3)cc2)cc1 (centres undefined) |  |  |  |  | inhibition (Acetyl-CoA carboxylase 2 [5]): 11%; inhibition (Acetyl-CoA carboxylase 1 [6]): 38%
CCCCOc1cccc(Oc2ccc(-c3ccc(C(C)NC(C)=O)cc3)cc2)c1 (centres undefined) | 120 |  |  | 210 | 
CC(=O)NC(C)c1ccc(OCc2ccc(Oc3cccc(OCC4CC4)c3)nc2)cc1 (centres undefined) | 790 |  | 900 | > 10000 | 
CC(=O)NC(C)c1ccc(OCc2ccc(Oc3cccc(OCC4CC4)c3)cc2F)cc1 (centres undefined) | 69 |  | 63 | > 10000 | 
CC(=O)NC(C)c1cnc(OCc2c(F)cc(Oc3cccc(OCC4CC4)c3)cc2F)cn1 (centres undefined) | 89 | 0.46 (≈ 0.98 µM) | 180 | > 10000 | 
COCCc1cccc(Oc2ccc(-c3ccc(C(C)NC(C)=O)cc3)cc2)c1 (centres undefined) | 130 |  |  | 98 | 
CC(=O)NC(C)c1ccc(OCc2ccc(Oc3cccc(OCC4CC4)c3)cc2)cc1 (centres undefined) | 220 |  | 420 | > 10000 | 
CC(=O)NC(C)c1ccc(OCc2c(F)cc(Oc3cccc(OCC4CC4)c3)cc2F)cc1 (centres undefined) | 15 | < 0.21 | 9.7 | > 10000 | bioavailability [7]: 31.1%; solubility [8]: < 0.23 µg/mL; Papp [9]: 11.1 ×10⁻⁶ cm/s; logD [10]: 5.01; microsomal CLint [11]: 30 µL/min/mg; inhibition (INH) (Cytochrome P450 2C9): -22.7%; inhibition (INH) (Cytochrome P450 2C8): 31.4%; AUC(0-t) [12]: 1580 ng·h/mL; Papp [13]: 34.6 ×10⁻⁶ cm/s; microsomal CLint [14]: 36 µL/min/mg
CCCOc1ccc(Oc2ccc(-c3ccc(C(C)NC(C)=O)cc3)cc2)cc1 (centres undefined) |  |  |  |  | inhibition (Acetyl-CoA carboxylase 2 [5]): 51%; inhibition (Acetyl-CoA carboxylase 1 [6]): 50%
CC(=O)NC(C)c1ccc(OCc2c(F)cc(Oc3cccc(OCC4CC4)c3)cc2F)nc1 (centres undefined) | 17 | < 0.23 | 24 | > 10000 | bioavailability [7]: 70.5%; solubility [8]: < 0.23 µg/mL; Papp [9]: 68.3 ×10⁻⁶ cm/s; inhibition (Mus musculus): Active; logD [10]: 4.82; microsomal CLint [11]: 12 µL/min/mg; inhibition (INH) (Cytochrome P450 2C9): -13.8%; inhibition (INH) (Cytochrome P450 2C8): 32%; AUC(0-t) [12]: 5350 ng·h/mL; Papp [13]: 66.2 ×10⁻⁶ cm/s; microsomal CLint [14]: 17 µL/min/mg
CC(=O)NC(C)c1ccc(OCc2ccc(Oc3cccc(OCC4CC4)c3)cn2)cc1 (centres undefined) | 1200 |  | > 1000 | > 10000 | 
CC(=O)NC(C)c1ccc(-c2ccc(Oc3cccc(OCC4CC4)c3)cc2)cc1 (centres undefined) | 60 |  |  | 150 | Ratio IC50 (Homo sapiens): 2.5

— ChEMBL document CHEMBL4706693, “Design and synthesis of a monocyclic derivative as a selective ACC1 inhibitor by chemical modification of biphenyl ACC1/2 dual inhibitors” (Bioorg Med Chem, 2021)
